A short description of assay [1]: reducers of endogenous Her2 protein level, primary screen, SKBR3 breast tumor cells, AlphaScreen, ATP viability (AID 461;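 active means Her2 level under about 52% in both replicate screens, with viability over 70% of control, limit read from the data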;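 on Her2 level: lower value means less Her2 protein in the cells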;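 on viability: percent of carrier control wells set as 100% viability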). The settings on record: 18-24 h, measured here: SKBR3 viability, ATP luminescence, at 10 µM. For orientation: Bead proximity is the source of the signal in Alpha formats.
In assay [2] the target is Receptor tyrosine-protein kinase erbB-2 (Homo sapiens) (UniProt P04626). Described as above. The settings on record: 18-24 h, at 10 µM, stronger effect = lower value.
The nature of assay [3]: SK-BR-3 cell growth inhibitors, pilot screen, 24 h, human (AID 572;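 active means viability at or below 10% of carrier control in both of two separate runs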;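 further: compound exposure lasted between 18 and 24 h rather than exactly 24 h; 100% = carrier-treated control wells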). The settings on record: SK-BR-3 viability, CellTiter-Glo luminescence, at 10 µM, stronger effect = lower value. On the technique in general: In ATP-based viability assays light output follows the ATP content of the culture.
A short description of assay [4]: HUVEC growth inhibition – cell-based, human, primary screen (AID 575;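 active means viability at or below 30% in both replicate assays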;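 further: 100% = median of untreated cell wells with 0.1% DMSO on each plate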). The settings on record: HUVEC proliferation, CellTiter-Glo luminescence, 72 h; at 10 µM; stronger effect = lower value. An outline of the steps:
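System: primary human umbilical vein endothelial cells; Quantity: 1250 endothelial cells in each well; Buffer or medium: supplemented EBM, 2% fetal bovine serum; Doses: one dose, 10 µM final, 0.1% DMSO; Incubation: 72 h compound incubation; Technique: ATP-based CellTiter-Glo luminescent read; Evaluation: percent of median DMSO-control luminescence; Controls: vehicle and MePR control wells.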

The nature of assay [5]: growth inhibitors of H69AR lung tumor, primary screen, human, duplicate replicates (AID 580).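 Further: 100% = mean luminescence of untreated wells and 0% = no signal.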 The settings on record: H69AR lung tumor cells viability, ATP luminescence, 72 h; at 10 µM; stronger effect = lower value.
Assay [6] in a line: reversal of MRP1-mediated doxorubicin resistance, pilot screen, H69AR cells, doxorubicin co-treatment (AID 601;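 active means viability loss from added drug above about 55%, and viability with drug at most 40%, in both replicates, limit read from the data, passing the limit was not always enough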). The settings on record: CellTiter-Glo, 72 h, at 10 µM; for differential viability (reversal): stronger effect = higher value.
Assay [7] in a line: 384-well plate pilot, post-Golgi transport modulator project, inhibition of yeast transport mutant growth (AID 636; in the data active means inhibition above about 31%). The settings on record: absorbance 615 nm, about 18 h, stronger effect = higher value.
Assay [8] is described as follows: growth suppression of yeast trafficking mutant, preliminary HTS, modulators of trafficking downstream of Golgi apparatus project, 1536-format plate, OD 615 nm (AID 637; in the data active means inhibition above about 30%). The settings on record: yeast transport mutant growth, absorbance 615 nm, 18 h; stronger effect = higher value.
The mark [9] stands for this setting: H69AR cells + 2 uM doxorubicin, measured here: viability with 2 uM doxorubicin, stronger effect = lower value.
Setting [10] is: H69AR cells, compound alone cytotoxicity.

Activity calls are given as the source filed them.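 How the source made its calls, unless noted: active means viability at or under a set limit in both replicates, limit being median viability minus 3 SD (cut at about 48% in these data, passing the limit was not always enough); inconclusive means at or under the limit in just one replicate; inactive means at or above the limit in both replicates.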

Chain of Receptor tyrosine-protein kinase erbB-2 (Homo sapiens) (P04626 whole entry, looked up): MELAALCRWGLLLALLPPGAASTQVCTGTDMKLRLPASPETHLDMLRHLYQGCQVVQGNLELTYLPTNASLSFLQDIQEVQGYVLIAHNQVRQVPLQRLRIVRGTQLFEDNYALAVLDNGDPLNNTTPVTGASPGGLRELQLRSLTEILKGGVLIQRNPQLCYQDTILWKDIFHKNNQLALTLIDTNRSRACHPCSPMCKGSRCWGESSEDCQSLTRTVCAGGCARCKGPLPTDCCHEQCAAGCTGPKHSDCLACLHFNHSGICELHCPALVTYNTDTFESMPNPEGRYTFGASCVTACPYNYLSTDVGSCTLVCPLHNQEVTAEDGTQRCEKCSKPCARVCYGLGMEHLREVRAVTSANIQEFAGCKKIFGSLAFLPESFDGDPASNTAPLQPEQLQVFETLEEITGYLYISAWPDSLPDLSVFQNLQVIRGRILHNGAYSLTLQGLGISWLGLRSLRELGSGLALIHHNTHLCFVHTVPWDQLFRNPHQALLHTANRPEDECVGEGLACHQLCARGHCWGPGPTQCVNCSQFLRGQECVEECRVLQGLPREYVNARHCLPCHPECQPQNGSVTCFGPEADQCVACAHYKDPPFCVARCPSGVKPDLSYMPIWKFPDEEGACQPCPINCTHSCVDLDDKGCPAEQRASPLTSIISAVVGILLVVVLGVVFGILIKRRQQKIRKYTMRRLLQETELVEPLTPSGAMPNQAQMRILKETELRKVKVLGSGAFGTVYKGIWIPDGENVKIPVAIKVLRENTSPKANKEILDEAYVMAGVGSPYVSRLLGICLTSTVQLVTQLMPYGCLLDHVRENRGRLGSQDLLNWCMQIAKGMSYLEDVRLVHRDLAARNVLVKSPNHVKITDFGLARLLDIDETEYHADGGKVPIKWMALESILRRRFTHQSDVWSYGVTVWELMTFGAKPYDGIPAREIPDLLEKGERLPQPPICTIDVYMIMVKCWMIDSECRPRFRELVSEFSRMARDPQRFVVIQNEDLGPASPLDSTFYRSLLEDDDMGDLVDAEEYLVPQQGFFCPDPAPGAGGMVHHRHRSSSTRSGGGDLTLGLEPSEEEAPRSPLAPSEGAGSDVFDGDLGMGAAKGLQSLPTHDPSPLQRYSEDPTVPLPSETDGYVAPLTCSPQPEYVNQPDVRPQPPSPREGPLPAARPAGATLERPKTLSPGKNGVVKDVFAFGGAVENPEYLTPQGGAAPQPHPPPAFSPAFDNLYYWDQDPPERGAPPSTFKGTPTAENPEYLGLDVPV

The term viability denotes a read-out of living cells in per cent, often relative to untreated cells. As usually defined, the inhibition is the relative decrease from the control value, in per cent. Regarding `NCc1cccc(-n2cccn2)c1`, the viability in assay [1] is 110%; in assay [3], 110% (inactive); in assay [4] it was 93.2% (inactive); in assay [5], 82.6% (inactive); in assay [6] (setting [9]), 92.8%; in assay [6] (setting [10]), 82.6%. Besides, the Her2 level in assay [2] is 103% (inactive). In assay [6] (H69AR cells + 2 uM doxorubicin), the differential viability (reversal) is -10.1% (inactive). Besides, the inhibition in assay [7] was -3.64% (inactive); in assay [8], -2.7% (inactive).

Regarding `CCOc1ccc(C(=O)Nc2ccc(N3CCN(C)CC3)cc2)cc1Br`, the viability was 114% in assay [1]; 114% (inactive) in assay [3]; 2.57% (active) in assay [4]; 81.8% (inactive) in assay [5]; 71.7% in assay [6] (setting [9]); 81.8% in assay [6] (setting [10]). In addition, the Her2 level in assay [2] was 93% (inactive). In addition, the differential viability (reversal) in assay [6] (H69AR cells + 2 uM doxorubicin) was 10.2% (inactive). Besides, the figures for the inhibition in assay [7] and in assay [8] were -4.67% (inactive) and 12.1% (inactive), respectively.

On to `CCSc1nc(C)nc2c1oc1ccccc12`, for which the viability was 78.5% in assay [1]; 78.5% (inactive) in assay [3]; 92.6% (inactive) in assay [4]; 97.7% (inactive) in assay [5]; 87.7% in assay [6] (setting [9]); 97.7% in assay [6] (setting [10]). Besides, in assay [2], the Her2 level was 82% (inactive). Also, the differential viability (reversal) in assay [6] (H69AR cells + 2 uM doxorubicin) is 10% (inactive). Besides, the inhibition is -4.67% (inactive) in assay [7] and -5.74% (inactive) in assay [8].

Take `CCC(C(=O)NC1CCCC1)N(Cc1ccco1)C(=O)Cn1nnc(-c2ccc(C)cc2)n1` (stereo not given): the viability in assay [1] is 97.5%; in assay [3], 97.5% (inactive); in assay [4], 106% (inactive); in assay [5], 92.3% (inactive); in assay [6] (setting [9]), 94.2%; in assay [6] (setting [10]), 92.3%. Moreover, the Her2 level in assay [2] was 97% (inactive). In addition, the differential viability (reversal) in assay [6] (H69AR cells + 2 uM doxorubicin) is -1.87% (inactive). For the same molecule, the inhibition was -3.33% (inactive) in assay [7] and -3.44% (inactive) in assay [8].

For the molecule `Cc1cc(C)n(CCCNC(=O)c2ccc3c(c2)NC(=O)CS3)n1`, the viability in assay [1] is 104%; in assay [3], 104% (inactive); in assay [4], 91.8% (inactive); in assay [5], 89.7% (inactive); in assay [6] (setting [9]) it was 86.3%; in assay [6] (setting [10]), 89.7%. The Her2 level in assay [2] is 80.5% (inactive). In addition, the differential viability (reversal) in assay [6] (H69AR cells + 2 uM doxorubicin) was 3.36% (inactive). Further, the inhibition in assay [7] is -5.6% (inactive); in assay [8], -1.48% (inactive).

Take `O=C(c1ccc(-c2cccc(C(F)(F)F)c2)o1)N1CCOCC1`: the viability in assay [1] was 95.5%; in assay [3] it was 95.5% (inactive); in assay [4] it was 72.8% (inactive); in assay [5], 92.7% (inactive); in assay [6] (setting [9]), 76.6%; in assay [6] (setting [10]) it was 92.7%. Further, in assay [2], the Her2 level is 118% (inactive). For the same molecule, the differential viability (reversal) in assay [6] (H69AR cells + 2 uM doxorubicin) was 16.1% (inactive). The results for the inhibition in assay [7] and in assay [8] were -4.8% (inactive) and -2.58% (inactive), respectively.

For `CC1(C)CC(=O)C(C=Nc2ccc3c(c2)OCO3)=C(O)C1`, the viability was 114% in assay [1]; 114% (inactive) in assay [3]; 79.2% (inactive) in assay [4]; 75.5% (inactive) in assay [5]; 103% in assay [6] (setting [9]); 75.5% in assay [6] (setting [10]). Moreover, the Her2 level in assay [2] was 113% (inactive). In addition, the differential viability (reversal) in assay [6] (H69AR cells + 2 uM doxorubicin) was -27.7% (inactive). Also, the inhibition in assay [7] is 0% (inactive); in assay [8], -4.33% (inactive).

Consider `Cc1nc(=S)n(-c2ccccc2)[nH]1`, for which the viability in assay [1] is 104%; in assay [3] it was 104% (inactive); in assay [4], 107% (inactive); in assay [5] it was 107% (inactive); in assay [6] (setting [9]), 105%; in assay [6] (setting [10]), 107%. For the same molecule, in assay [2], the Her2 level is 107% (inactive). Further, in assay [6] (H69AR cells + 2 uM doxorubicin), the differential viability (reversal) is 2.28% (inactive). Also, the inhibition in assay [7] is -3.2% (inactive); in assay [8], -9.35% (inactive).

Take `CCOC(=O)C1CCCN(c2cc(=O)n(Cc3ccc(F)cc3)c(=O)[nH]2)C1` (stereo not given): the viability in assay [1] was 92%; in assay [3], 92% (inactive); in assay [4], 92.6% (inactive); in assay [5], 97.2% (inactive); in assay [6] (setting [9]), 94.1%; in assay [6] (setting [10]) it was 97.2%. For the same molecule, the Her2 level in assay [2] is 87% (inactive). Besides, the differential viability (reversal) in assay [6] (H69AR cells + 2 uM doxorubicin) is 3.08% (inactive). The results for the inhibition in assay [7] and in assay [8] were -4.67% (inactive) and 0.33% (inactive), respectively.

Regarding `Cc1cc(NC(=O)COc2cccc(Oc3ccccc3)c2)no1`, the viability in assay [1] was 75.5%; in assay [3] it was 75.5% (inactive); in assay [4], 50.9% (inactive); in assay [5], 22.4% (active); in assay [6] (setting [9]), 60.6%; in assay [6] (setting [10]), 22.4%. Further, the Her2 level in assay [2] was 90% (inactive). Moreover, the differential viability (reversal) in assay [6] (H69AR cells + 2 uM doxorubicin) was -38.2% (inactive). Moreover, the inhibition in assay [7] was -0.38% (inactive); in assay [8], 3.33% (inactive).

As to `Cc1cc(C(=O)NCCCN2CCOCC2)n(-c2ccccc2)n1`, the viability was 94.5% in assay [1]; 94.5% (inactive) in assay [3]; 106% (inactive) in assay [4]; 102% (inactive) in assay [5]; 92.2% in assay [6] (setting [9]); 102% in assay [6] (setting [10]). In addition, the Her2 level in assay [2] was 100% (inactive). Besides, the differential viability (reversal) in assay [6] (H69AR cells + 2 uM doxorubicin) is 9.44% (inactive). Further, the inhibition is -2.27% (inactive) in assay [7] and 3.61% (inactive) in assay [8].

On to `CCc1cc2c(CN3CCN(CCO)CC3)cc(=O)oc2cc1O`, for which the viability is 106% in assay [1]; 106% (inactive) in assay [3]; 90.4% (inactive) in assay [4]; 92.6% (inactive) in assay [5]; 91.7% in assay [6] (setting [9]); 92.6% in assay [6] (setting [10]). In assay [2], the Her2 level is 97% (inactive). Besides, in assay [6] (H69AR cells + 2 uM doxorubicin), the differential viability (reversal) is 0.895% (inactive). In addition, the inhibition was -2.53% (inactive) in assay [7] and 1.61% (inactive) in assay [8].

As for `C=CCn1c(CC#N)nnc1N1CCOCC1`, the viability in assay [1] was 90.5%; in assay [3], 90.5% (inactive); in assay [4], 100% (inactive); in assay [5], 109% (inactive); in assay [6] (setting [9]), 89.5%; in assay [6] (setting [10]) it was 109%. The Her2 level in assay [2] is 88% (inactive). In assay [6] (H69AR cells + 2 uM doxorubicin), the differential viability (reversal) was 19.4% (inactive). Further, the inhibition in assay [7] is -0.68% (inactive); in assay [8] it was -2.22% (inactive).

Turning to `Cn1nc(C(=O)N2CCOCC2)c2ccccc2c1=O`, the viability was 93% in assay [1]; 93% (inactive) in assay [3]; 88.9% (inactive) in assay [4]; 89.3% (inactive) in assay [5]; 83.4% in assay [6] (setting [9]); 89.3% in assay [6] (setting [10]). Further, the Her2 level in assay [2] is 114% (inactive). Besides, the differential viability (reversal) in assay [6] (H69AR cells + 2 uM doxorubicin) is 5.89% (inactive). In addition, the inhibition in assay [7] is -1.3% (inactive); in assay [8] it was 0.67% (inactive).

Source of the values: PubChem BioAssay.
